According to article PMC3159820 (Journal of immunology (Baltimore, Md. : 1950), 2011):

System: T cell hybridoma HH8
Test: Activation of T cell hybridoma HH8 by PT-gluten
Assay type: cell-based, mouse
Details: HH8 and DB4, in words
Method in brief: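 Irradiated (8,000 rads) T2DM cells (100,000) retrovirally expressing DQ2 WT or mutant co-cultured 16-24 h with HH8 hybridoma (100,000) and titrated PT-gluten (0.06-3 μg/μl); supernatant IL-2 by mouse IL-2 ELISA. PT-gluten: gluten digested with pepsin (pH 2.0), then trypsin/chymotrypsin (pH 6), 37°C; heat-inactivated; dialysed high-molecular-weight fraction deamidated with guinea pig transglutaminase (100 ug/ml, 1mM CaCl2, 37°C, 2h).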

| Sequence | effect of DM on presentation of the epitope |
| --- | --- |
| QLQPFPQPELPYPQPQS [α-gliadin 57-73 Q65E] | suppressed by DM in endocytic compartments |
| PQPELPYPQPQL [α-II-gliadin 62-70] | DM-suppressed epitope |
